# Out of some 300,000 compounds screened, about 1,000 (0.33%) were called active. The sample holds actives, similar compounds and a random draw of the others, so the mix is not that of the screen.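 Rule for the calls: active = inhibition above the mean of all tested compounds plus 3 SD, set per screening campaign (cut at about 45% in these data); inactive = the rest.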
# System: HCV core protein (residues 1-106) dimerization
# Assay: inhibitors of HCV core protein dimerization, primary screen, biochemical, TR-FRET, high-throughput (AID 1899)
# Details: TR-FRET GST/Flag-core106 dimerization, 1536-well; at 5 µM; hits give high values
# Outline: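 Material: Tagged HCV core106 pair (GST and Flag) | Amount: GST-core106 13.5 nM, Flag-core106 17 nM | Medium: KF-containing HEPES buffer, pH 7.45, DTT, CHAPS, BSA | Reagent: Eu donor and XL665 acceptor anti-tag antibodies | Schedule: 4 h at 22.5 °C | Technique: Time-resolved FRET, ex 340 nm, em 617 and 671 nm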
row,SMILES,inhibition
1,CC(C(=O)O)n1cnc2sc3c(c2c1=O)CCCC3 (stereo not given),0.01% (inactive)
2,COCCNC(=O)Nc1ccc2nc(-c3ccco3)c(-c3ccco3)nc2c1,83.7% (active)
3,COC(=O)CCCC1=CC2=CC(=O)C(C)(OC(=O)c3cccs3)C(=O)C2=CN1CC1CC1 (stereo not given),-6.02% (inactive)
4,CCOC(=O)/C=c1\s/c(=C\c2ccc(C#N)cc2)c(=O)n1CC(=O)Nc1cccc(C)c1C,11.6% (inactive)
5,O=C(NCc1cccs1)c1cc(-c2ccccn2)nc2ccc(Br)cc12,49.3% (active)
6,CN(CC(=O)Nc1cccc2c1CCCC2)S(=O)(=O)c1ccc(Cl)cc1,1.71% (inactive)
7,Cc1nnc(SC(C(=O)Nc2cc(Cl)cc(Cl)c2)c2ccccc2)[nH]c1=O (stereo not given),4.94% (inactive)
8,CNc1nnc(-c2ccco2)s1,-7.57% (inactive)
9,Cc1ccc(/C=C(\C#N)C(=O)Nc2cccc3ncccc23)o1,64.5% (active)
10,COc1ccc(NC(=O)c2ccccc2CC[N+](=O)[O-])cc1,1.6% (inactive)
11,Nc1nc(O)c(CC(=O)O)s1,-10.1% (inactive)
12,Cc1cc(NC(=O)CCC(=O)N(CC(=O)NC2CCCC2)c2ccc(F)cc2)no1,0.03% (inactive)
13,COc1ccc2c(CC(=O)OCC(=O)NC(N)=O)coc2c1,-9.08% (inactive)
14,COc1ccc(/C=C/C(=O)NC(=S)N2CCCC(C(N)=O)C2)cc1 (stereo not given),-10.7% (inactive)
15,CCOC(=O)N1CCN(Cc2nc3ccc([N+](=O)[O-])cc3c(=O)n2-c2cccc(OC)c2)CC1,0.84% (inactive)
16,COc1ccc(OC)c(CNC(=O)c2cc(=O)[nH]c3ccc(S(=O)(=O)N4CCCC4)cc23)c1,0.99% (inactive)
17,CCC(c1nnnn1Cc1ccco1)N(CCc1ccccc1)Cc1cc2ccc(OC)cc2[nH]c1=O (stereo not given),14.3% (inactive)
18,CCOC(=O)c1c(C)[nH]c(C2=NNC(=NC(C)COC)SC2)c1C (stereo not given),-2.46% (inactive)
19,CC(=O)c1ccc(S(=O)(=O)NC2CC(=O)N(c3ccc4c(c3)OCCO4)C2)cc1 (stereo not given),0.9% (inactive)
20,CSC1=N/C(=C\C=C\c2cccs2)C(=O)S1,60.2% (active)
21,O=c1[nH]c(SCc2ccccc2)nnc1-c1ccccc1,4.19% (inactive)
22,CN1CCN(C(=O)N2c3ccccc3CCc3ccccc32)CC1,-2.2% (inactive)
23,O=C(NNC(=S)NC(=O)c1cn(-c2ccccc2)nc1-c1ccccc1)c1ccncc1,-3.87% (inactive)
24,CCCCCCCCCCCCCCCC(=O)OC/C=C(C)/C=C/C=C(C)/C=C/C1=C(C)CCCC1(C)C,2.75% (inactive)
25,CCOC(=O)Cn1c(=O)oc2cc(S(=O)(=O)N(C)Cc3ccco3)ccc21,-1.55% (inactive)

row,SMILES,inhibition
1,CC(C)=CCc1c(O)c(CC=C(C)C)c2occ(-c3ccc(O)cc3)c(=O)c2c1O,-3.16% (inactive)
2,O=C(Cc1ccc(S(=O)(=O)N2CCOCC2)s1)NCCC(c1ccccc1)c1ccccc1,44.1% (inactive)
3,CN(c1ccccc1)c1ccc(/C=c2\s/c(=C(/C#N)C(=O)C(C)(C)C)n(Cc3ccco3)c2=O)cc1,63.2% (active)
4,COc1ccc(N2CCN(C(=O)CSc3nnc4ncccn34)CC2)cc1,-2.8% (inactive)
5,Cc1cccc(C)c1NC(=O)CN1C(=O)C(C)Oc2ccccc21 (stereo not given),5.55% (inactive)
6,Cc1ccc(NC(=S)NC(=O)/C=C/c2ccc(Cl)cc2)cc1,-5.71% (inactive)
7,CS(=O)(=O)c1ccc2c(c1)SC1=NC(=O)/C(=C/c3ccco3)C(=N)N12,79.4% (active)
8,Cc1ccc(S(=O)(=O)N2CCC(C(=O)NCC3CCCO3)CC2)cc1 (stereo not given),4.25% (inactive)
9,CCOC(=O)C(=CNNc1ccsc1C(=O)OC)C(=O)OCC,-1.96% (inactive)
10,N#C/C(=C\c1ccc(-c2cccc([N+](=O)[O-])c2)o1)C(=O)NCCN1CCOCC1,-14.4% (inactive)
11,CN1C(=O)/C(=C/c2ccco2)SC1=Nc1cccc(C(=O)O)c1,1.21% (inactive)
12,CC(=O)c1ccc(S(=O)(=O)N2CCN(c3nc4c(C)c(C)ccc4cc3C#N)CC2)cc1,60.9% (active)
13,O=[N+]([O-])C(=c1ccc2c(c1)N1C3=C(CCCC3)CC3CCCCC31N=2)[N+](=O)[O-] (stereo not given),62.9% (active)
14,Cc1nn(CC(=O)N/N=C/c2ccc(F)cc2)c(C)c1[N+](=O)[O-],-5.44% (inactive)
15,CC(C)C(C)(C#N)NC(=O)CSc1nc2scc(-c3ccccc3)c2c(=O)[nH]1 (stereo not given),13.3% (inactive)
16,O=C(Nc1ccccc1C(=O)O)c1ccc(N2C(=O)C3CC=CCC3C2=O)cc1 (stereo not given),-0.72% (inactive)
17,Cc1ccc(S(=O)Cc2ccc(C(=O)N3CCN(C4CCCCC4)CC3)o2)cc1 (stereo not given),2.42% (inactive)
18,CN(C(=O)COC(=O)c1nc(Cl)ccc1Cl)C1CCS(=O)(=O)C1 (stereo not given),5.01% (inactive)
19,O=C(Nc1ccc(S(=O)(=O)Nc2nccs2)cc1)c1cc(=O)[nH]c2ccccc12,2.23% (inactive)
20,N#CC1=C(N)Oc2c(ccc3cccnc23)C1c1ccncc1 (stereo not given),3.58% (inactive)
21,CN(C)C=NC(=O)c1cccn1-c1ncc(C(F)(F)F)cc1Cl,-0.36% (inactive)
22,O=C(C1CCCN(S(=O)(=O)c2ccccc2)C1)N1CCN(c2ccc(F)cc2)CC1 (stereo not given),-13.8% (inactive)
23,CCC(c1nnnn1Cc1ccccc1)N(Cc1cc2cc(OC)ccc2[nH]c1=O)CC1CCCO1 (stereo not given),9.57% (inactive)
24,CNC(=O)C1CCN(S(=O)(=O)c2c(C)noc2/C=C/c2cccc(C)c2)CC1,-2.65% (inactive)
25,Cc1ccc(OCC(=O)Nc2nnc(-c3ccco3)s2)cc1,2.47% (inactive)

row,SMILES,inhibition
1,C=CCOC(=O)C1=C(C)OC(N)=C(C#N)C1c1ccc(F)cc1 (stereo not given),-4.37% (inactive)
2,CCOC(=O)C1=C(C)NC(C)=C(C(=O)OCC)C1C1=COCCO1,-7.86% (inactive)
3,O=c1nc2s/c(=C\c3ccco3)c(=O)n2nc1Cc1ccccc1,22.3% (inactive)
4,Cc1ccc(S(=O)(=O)c2c[nH]c3ccc(Cl)cc3c2=O)cc1,0.6% (inactive)
5,CC(C)c1ccccc1OCC(O)CN(CC(O)COc1cccc2ccccc12)C(C)C (stereo not given),-10.3% (inactive)
6,Fc1ccc2c(c1)C(c1cccnc1)=NNC(c1cccs1)=N2,-0.24% (inactive)
7,Cc1cc(C)cc(NC(=O)NCc2ccccn2)c1,-2.74% (inactive)
8,Cc1ccc(-c2cc(C(=O)N/N=C/C=C/c3ccco3)c3ccccc3n2)cc1C,68.2% (active)
9,CC1(c2nnc(-c3ccncc3)o2)CC(c2cccnc2)=NO1 (stereo not given),1.13% (inactive)
10,COC(=O)c1cc(-c2cccs2)nc2ccccc12,3.48% (inactive)
11,Cc1ccc(NC(=O)c2cc(-c3ccc(C)o3)nc3ccccc23)nc1,49.3% (active)
12,CCOc1ccc(NC(=O)c2ccc(NC(=O)COC(=O)c3ccc(NC(=O)CC#N)cc3)cc2)cc1,62.4% (active)
13,CN(NC(=O)C1CC(=O)N(c2ccccc2)C1)C1=NS(=O)(=O)c2ccccc21 (stereo not given),1.86% (inactive)
14,CC(C(=O)N=Nc1c(O)n(C)c2ccc(Br)cc12)n1cnc2ccccc2c1=O (stereo not given),11.6% (inactive)
15,CC1=C(/C=C/C(C)=C/C=C/C(C)=C/C=C/C=C(C)/C=C/C=C(C)/C=C/C2=C(C)CCCC2(C)C)C(C)(C)CCC1,69.5% (active)
16,CN(C)/C(CN1CCCCC1)=C1\N=C(c2ccccc2)OC1=O,-2.51% (inactive)
17,CCOC(=O)CSc1nc2ccc(C)cc2n2cnnc12,-1.27% (inactive)
18,Cc1cc(C(=O)N/N=C/c2ccc(O)c([N+](=O)[O-])c2)c(C)n1-c1ccc(F)cc1,70.4% (active)
19,CC(C)c1ccc(C2C(C(=O)c3ccco3)=C(O)C(=O)N2CC2CCCO2)cc1 (stereo not given),-4.24% (inactive)
20,C[C@@H]1CC[C@@]2(OC1)O[C@H]1C[C@H]3[C@@H]4CC=C5C[C@@H](O)[C@H](O)C[C@]5(C)C4CC[C@]3(C)[C@H]1[C@@H]2C (stereo not given in full),-14.2% (inactive)
21,Cc1nn2c(c1-c1ccccc1)N=C(c1ccco1)CC2c1ccccc1 (stereo not given),54.2% (active)
22,COc1ccc(OCC(=O)NN2Cc3ccccc3C2=N)cc1,-6.41% (inactive)
23,O=C(NCC(c1cccs1)N1CCOCC1)c1cc(-c2ccccn2)nc2ccccc12 (stereo not given),0.32% (inactive)
24,CCOC(=O)C1CSC(CC(=O)Nc2ccc(OCC)cc2)C(=O)N1 (stereo not given),-5.22% (inactive)
25,CNC(=O)COC(=O)c1cc(-c2ccc(OC)cc2)nc2ccccc12,0.09% (inactive)

# Source: PubChem BioAssay AID1899 (The Scripps Research Institute Molecular Screening Center, 2009)
